Reference: ChEMBL document CHEMBL1155167, “Fluoroquinolone resistance in atypical pneumococci and oral streptococci: evidence of horizontal gene transfer of fluoroquinolone resistance determinants from Streptococcus pneumoniae” (2007)
In brackets after ≈: the same amount, converted by molar mass.

How the values were obtained:
Streptococcus pneumoniae [1] = assay: Antimicrobial activity against atypical Streptococcus pneumoniae L25 with parC Lys137Asn mutation by broth dilution method
Streptococcus pneumoniae [2] = assay: Antimicrobial activity against atypical Streptococcus pneumoniae L11 with parC Ser52Gly, Asn91Asp, Glu135Asp mutation by broth dilution method
Streptococcus oralis [3] = assay: Antimicrobial activity against Streptococcus oralis ATCC 10557 with gyrA Ser114Gly, and parC Ser52Gly, Asn91Asp mutation by broth dilution method; type: functional
Outline: (§1)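 Ciprofloxacin and levofloxacin MICs were determined by broth dilution following CLSI (formerly NCCLS) guidance. S. pneumoniae ATCC 6303 and ATCC 49619 served as control strains. Reference strains were S. mitis ATCC 49456 and S. oralis ATCC 10557. The clinical isolates came from patients at a Hong Kong teaching hospital.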

Streptococcus oralis [4] = assay: Antimicrobial activity against Streptococcus oralis HK575 with gyrA Ser114Gly, Leu155Val and parC Ser52Gly, Asn91Asp, Pro140Ser mutation by broth dilution method; type: functional; outline: as §1
Streptococcus oralis [5] = assay: Antimicrobial activity against Streptococcus oralis HK232 with gyrA Ser114Gly, and parC Ser52Gly, Asn91Asp mutation by broth dilution method; type: functional; outline: as §1
Streptococcus oralis [6] = assay: Antimicrobial activity against Streptococcus oralis HK417 with gyrA Ser114Gly, and parC Ser52Gly, Asn91Asp mutation by broth dilution method; type: functional; outline: as §1
Streptococcus oralis [7] = assay: Antimicrobial activity against Streptococcus oralis HK496 with gyrA Ser114Gly, and parC Ser52Gly, Asn91Asp mutation by broth dilution method; type: functional; outline: as §1
Streptococcus oralis [8] = assay: Antimicrobial activity against Streptococcus oralis HK62 with gyrA Ser114Gly, and parC Ser52Gly, Asn91Asp mutation by broth dilution method; type: functional; outline: as §1
Streptococcus oralis [9] = assay: Antimicrobial activity against Streptococcus oralis HK122 with gyrA Ser114Gly, and parC Ser52Gly, Asn91Asp mutation by broth dilution method; type: functional; outline: as §1
Streptococcus oralis [10] = assay: Antimicrobial activity against Streptococcus oralis HK123 with gyrA Ser114Gly, and parC Ser52Gly, Asn91Asp mutation by broth dilution method; type: functional; outline: as §1
Streptococcus oralis [11] = assay: Antimicrobial activity against Streptococcus oralis HK300 with gyrA Ser114Gly, and parC Ser52Gly, Asn91Asp mutation by broth dilution method; type: functional; outline: as §1
Streptococcus oralis [12] = assay: Antimicrobial activity against Streptococcus oralis HK312 with gyrA Ser114Gly, and parC Ser52Gly, Asn91Asp mutation by broth dilution method; type: functional; outline: as §1
Streptococcus oralis [13] = assay: Antimicrobial activity against Streptococcus oralis HK579 with gyrA Ser114Gly, and parC Ser52Gly, Asn91Asp mutation by broth dilution method; type: functional; outline: as §1
Streptococcus oralis [14] = assay: Antimicrobial activity against Streptococcus oralis HK754 with gyrA Ser81Leu, Ser114Gly, gyrB Ser494Thr, parC Ser52Gly, Asp83Tyr, Asn91Asp and parE Arg447Ser mutation by broth dilution method; type: functional; outline: as §1
Streptococcus mitis [15] = assay: Antimicrobial activity against Streptococcus mitis ATCC 49456 with gyrA Ser114Gly, and parC Ser52Gly, Asn91Asp, Glu135Asp mutation by broth dilution method; type: functional; outline: as §1
Streptococcus mitis [16] = assay: Antimicrobial activity against Streptococcus mitis HK260 with gyrA Ser114Gly, and parC Ser52Gly, Asn91Asp mutation by broth dilution method; type: functional; outline: as §1
Streptococcus mitis [17] = assay: Antimicrobial activity against Streptococcus mitis HK651 with gyrA Ser114Gly, and parC Ser52Gly, Asn91Asp mutation by broth dilution method; type: functional; outline: as §1
Streptococcus mitis [18] = assay: Antimicrobial activity against Streptococcus mitis HK125807 with gyrA Ser114Gly, and parC Ser52Gly, Asn91Asp mutation by broth dilution method; type: functional; outline: as §1
Streptococcus mitis [19] = assay: Antimicrobial activity against Streptococcus mitis HK467 with gyrA Ser114Gly, Leu155Val and parC Ser52Gly, Asn91Asp, mutation by broth dilution method; type: functional; outline: as §1
Streptococcus mitis [20] = assay: Antimicrobial activity against Streptococcus mitis HK666 with gyrA Ser114Gly, and parC Ser52Gly, Asn91Asp, Glu135Asp mutation by broth dilution method; type: functional; outline: as §1
Streptococcus mitis [21] = assay: Antimicrobial activity against Streptococcus mitis HK135786 with gyrA Ser114Gly, and parC Ser52Gly, Asn91Asp mutation by broth dilution method; type: functional; outline: as §1
Streptococcus mitis [22] = assay: Antimicrobial activity against Streptococcus mitis HK29 with gyrA Ser114Gly, and parC Ser52Gly, Asn91Asp mutation by broth dilution method; type: functional; outline: as §1
Streptococcus pneumoniae [23] = assay: Antimicrobial activity against Streptococcus pneumoniae L6 with gyrA Ser81Phe, parC Lys137Asn and parE Ile460Val mutation by broth dilution method
Streptococcus pneumoniae [24] = assay: Antimicrobial activity against Streptococcus pneumoniae L12 with gyrA Ser81Phe, parC Ser79 Phe and parE Ile460Val mutation by broth dilution method
Streptococcus pneumoniae [25] = assay: Antimicrobial activity against Streptococcus pneumoniae L14 with parC Lys137Asn and parE Ile460Val mutation by broth dilution method
Streptococcus pneumoniae [26] = assay: Antimicrobial activity against Streptococcus pneumoniae L15 with parC Asp83Asn Lys137Asn and parE Ile460Val mutation by broth dilution method
Streptococcus pneumoniae [27] = assay: Antimicrobial activity against Streptococcus pneumoniae L22 with parC Lys137Asn and parE Ile460Val mutation by broth dilution method
Streptococcus viridans [28] = assay: Antimicrobial activity against Viridans streptococcus L7 with gyrA Ser114Gly, gyrB Ser494Thr and parC Ser52Gly, Asn91Asp mutation by broth dilution method; type: functional; outline: as §1
Streptococcus viridans [29] = assay: Antimicrobial activity against Viridans streptococcus L16 with gyrA Ser114Gly, gyrB Ser494Thr and parC Ser52Gly, Asn91Asp mutation by broth dilution method; type: functional; outline: as §1
Streptococcus viridans [30] = assay: Antimicrobial activity against Viridans streptococcus L17 with gyrA Ser114Gly, gyrB Ser494Thr and parC Ser52Gly, Asn91Asp mutation by broth dilution method; type: functional; outline: as §1
Streptococcus viridans [31] = assay: Antimicrobial activity against Viridans streptococcus L19 with gyrA Ser114Gly, gyrB Ser494Thr, parC Ser52Gly, Asn91Asp and parE Ile460Val mutation by broth dilution method; type: functional; outline: as §1
Streptococcus viridans [32] = assay: Antimicrobial activity against Viridans streptococcus L26 gyrA Ser81Phe and parC Lys137Asn mutation by broth dilution method; type: functional; outline: as §1
Streptococcus pneumoniae [33] = assay: Antimicrobial activity against atypical Streptococcus pneumoniae L3 with parC Lys137Asn mutation by broth dilution method
Streptococcus pneumoniae [34] = assay: Antimicrobial activity against atypical Streptococcus pneumoniae L8 with parC Ser52Gly, Phe55His, Ser58Gly, Asn91Asp, Lys197Asn mutation by broth dilution method
Streptococcus pneumoniae [35] = assay: Antimicrobial activity against atypical Streptococcus pneumoniae L4 by broth dilution method
Streptococcus pneumoniae [36] = assay: Antimicrobial activity against atypical Streptococcus pneumoniae L1 with gyrA Ser81Phe and parC Ser79Phe, Glu96Asp, Lys197Asn mutation by broth dilution method

O=C(O)c1cn(C2CC2)c2cc(N3CCNCC3)c(F)cc2c1=O [CIPROFLOXACIN]
MIC (Streptococcus pneumoniae [1]): 4 µg/mL (≈ 12.1 µM)
MIC (Streptococcus pneumoniae [2]): 8 µg/mL (≈ 24.1 µM)
MIC (Streptococcus oralis [3]): 2 µg/mL (≈ 6.04 µM)
MIC (Streptococcus oralis [4]): 1 µg/mL (≈ 3.02 µM)
MIC (Streptococcus oralis [5]): 2 µg/mL (≈ 6.04 µM)
MIC (Streptococcus oralis [6]): 2 µg/mL (≈ 6.04 µM)
MIC (Streptococcus oralis [7]): 2 µg/mL (≈ 6.04 µM)
MIC (Streptococcus oralis [8]): 4 µg/mL (≈ 12.1 µM)
MIC (Streptococcus oralis [9]): 4 µg/mL (≈ 12.1 µM)
MIC (Streptococcus oralis [10]): 4 µg/mL (≈ 12.1 µM)
MIC (Streptococcus oralis [11]): 4 µg/mL (≈ 12.1 µM)
MIC (Streptococcus oralis [12]): 4 µg/mL (≈ 12.1 µM)
MIC (Streptococcus oralis [13]): 4 µg/mL (≈ 12.1 µM)
MIC (Streptococcus oralis [14]): 128 µg/mL (≈ 386 µM)
MIC (Streptococcus mitis [15]): 1 µg/mL (≈ 3.02 µM)
MIC (Streptococcus mitis [16]): < 0.5 µg/mL
MIC (Streptococcus mitis [17]): 1 µg/mL (≈ 3.02 µM)
MIC (Streptococcus mitis [18]): 2 µg/mL (≈ 6.04 µM)
MIC (Streptococcus mitis [19]): 2 µg/mL (≈ 6.04 µM)
MIC (Streptococcus mitis [20]): 2 µg/mL (≈ 6.04 µM)
MIC (Streptococcus mitis [21]): 4 µg/mL (≈ 12.1 µM)
MIC (Streptococcus mitis [22]): 4 µg/mL (≈ 12.1 µM)
MIC (Streptococcus pneumoniae [23]): 8 µg/mL (≈ 24.1 µM)
MIC (Streptococcus pneumoniae [24]): 64 µg/mL (≈ 193 µM)
MIC (Streptococcus pneumoniae [25]): 4 µg/mL (≈ 12.1 µM)
MIC (Streptococcus pneumoniae [26]): 8 µg/mL (≈ 24.1 µM)
MIC (Streptococcus pneumoniae [27]): 4 µg/mL (≈ 12.1 µM)
MIC (Streptococcus viridans [28]): 4 µg/mL (≈ 12.1 µM)
MIC (Streptococcus viridans [29]): 4 µg/mL (≈ 12.1 µM)
MIC (Streptococcus viridans [30]): 4 µg/mL (≈ 12.1 µM)
MIC (Streptococcus viridans [31]): 4 µg/mL (≈ 12.1 µM)
MIC (Streptococcus viridans [32]): 16 µg/mL (≈ 48.3 µM)
MIC (Streptococcus pneumoniae [33]): 4 µg/mL (≈ 12.1 µM)
MIC (Streptococcus pneumoniae [34]): 8 µg/mL (≈ 24.1 µM)
MIC (Streptococcus pneumoniae [35]): 4 µg/mL (≈ 12.1 µM)
MIC (Streptococcus pneumoniae [36]): > 32 µg/mL
